Data reported in ChEMBL document CHEMBL4190396, “Discovery of Novel Small-Molecule Inhibitors of NF-κB Signaling with Antiinflammatory and Anticancer Properties” (J Med Chem, 2018).
Active and inactive are the calls of the source. The rule behind the calls is not given here.

Legend:
RAW264.7 = assay: Inhibition of LPS-induced PI3K phosphorylation in mouse RAW264.7 cells at 1 to 10 uM preincubated for 1 hr followed by LPS stimulation for 15 to 30 mins by Western blot method; type: cell-based
Outline: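 RAW 264.7 cells, 3×10^6 per dish overnight, pretreated 1 h with 1, 5 or 10 µM, then LPS 100 ng/mL for 15 or 30 min; nuclear/cytoplasmic lysates (20–30 µg) run on 10% SDS-PAGE, immunoblotted for phospho/total proteins, GAPDH loading control, ECL, densitometry; three independent experiments.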

[1] = target: Proto-oncogene tyrosine-protein kinase Src (Homo sapiens) (UniProt P12931); assay: Inhibition of SRC (unknown origin) at 5 uM using KVEKIGEGTYGVVYK-amide as substrate by ADP-Glo kinase assay relative to control
[2] = target: Tyrosine-protein kinase SYK (Homo sapiens) (UniProt P43405); assay: Inhibition of wild-type human partial length SYK (D354 to N635 residues) expressed in bacterial expression system assessed as residual activity at 10 uM by Kinomescan method

Sequence of Proto-oncogene tyrosine-protein kinase Src (Homo sapiens) (P12931 2-536 limits assumed): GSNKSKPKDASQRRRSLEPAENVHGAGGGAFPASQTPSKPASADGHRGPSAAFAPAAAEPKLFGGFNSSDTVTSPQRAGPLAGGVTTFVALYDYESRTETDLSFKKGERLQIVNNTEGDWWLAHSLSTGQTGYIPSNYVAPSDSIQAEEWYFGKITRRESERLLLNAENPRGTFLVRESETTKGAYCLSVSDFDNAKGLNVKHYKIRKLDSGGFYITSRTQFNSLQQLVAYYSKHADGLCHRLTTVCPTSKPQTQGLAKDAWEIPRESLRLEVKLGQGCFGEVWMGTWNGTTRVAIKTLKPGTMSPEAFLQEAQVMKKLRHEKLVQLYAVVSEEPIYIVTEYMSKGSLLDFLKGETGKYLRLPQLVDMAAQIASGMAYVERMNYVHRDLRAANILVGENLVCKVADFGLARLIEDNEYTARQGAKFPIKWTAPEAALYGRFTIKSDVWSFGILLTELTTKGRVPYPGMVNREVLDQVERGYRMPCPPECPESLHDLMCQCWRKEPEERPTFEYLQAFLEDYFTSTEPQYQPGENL

inhibition [1]: < 50%
inhibition [2]: inactive
SMILES: O=C(NNC(=O)c1csc(-c2ccc(Cl)cc2Cl)n1)c1ccccn1
inhibition (RAW264.7): Active
